Experimental data published in ChEMBL document CHEMBL4732262, “Identification of two novel thiophene analogues as inducers of autophagy mediated cell death in breast cancer cells” (Bioorg Med Chem, 2021).
The source made the active and inactive calls. The rule behind the calls is not given here.

Experiments:
MCF7 [1] = experiment: Induction of apoptosis in human MCF7 cells assessed as increase in cleaved-PARP protein expression after 24 hrs by Western blot analysis; type: functional, cell-based; settings: dose 1.25-5 µM
MCF7 [2] = experiment: Induction of autophagy in human MCF7 cells assessed as increase in LC3-2 conversion level after 24 hrs by Western blot analysis; type: functional, cell-based; settings: dose 1.25-5 µM
Summary of the method: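 MCF7 cells exposed for 24 h to 0, 1.25, 2.5 or 5 µM. Western blot with GAPDH as loading control. LC3-II/I ratio obtained by densitometry. At least two independent experiments.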

MDA-MB-231 [3] = experiment: Induction of apoptosis in human MDA-MB-231 cells assessed as reduction in size of cells at 2.5 uM by phase contrast microscopic method; type: functional, cell-based; settings: time 6-24 hrs, TDE = time-dependent effect
Summary of the method: (§1)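 ~5 × 10^4 cells in 6-well plates, either DMSO control or 2.5 µM. Morphology imaged at 0, 6, 12 and 24 h.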

MDA-MB-231 [4] = experiment: Induction of apoptosis in human MDA-MB-231 cells assessed as increase in cleaved PARP level at 2.5 uM after r24 hrs by Western blot analysis; type: functional, cell-based; settings: time 24.0 hrs
Summary of the method: (§2)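 MCF7 or MDA-MB-231 cells given 2.5 µM or DMSO for 24 h, then lysed in RIPA buffer. Immunoblots probed overnight at 4 °C, followed by infrared-labelled secondary antibody for 1 h at 37 °C. Bands imaged and quantified densitometrically, with GAPDH as loading control. Representative of two independent experiments.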

MDA-MB-231 [5] = experiment: Induction of apoptosis in human MDA-MB-231 cells assessed as morphological changes at 2.5 uM after up to 24 hrs by phase contrast microscopic method; type: functional, cell-based; settings: time hrs <=24; summary of the method: as §1
MCF7 [6] = experiment: Induction of autophagy in human MCF7 cells assessed as increase in Bcl2L11 mRNA expression at 2.5 uM after 24 hrs by RT-PCR analysis; type: functional, cell-based
Summary of the method: (§3)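 MCF7 cells given 2.5 µM or DMSO for 24 h. Total RNA extracted with TRIzol and reverse-transcribed, then SYBR Green qPCR across 34 autophagy-regulatory genes (95 °C 10 min; 40 cycles of 95 °C 15 s and 60 °C 1 min). Relative expression by 2^-ΔΔCt against housekeeping genes and DMSO control, shown as log2. Two independent experiments.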

MCF7 [7] = experiment: Induction of apoptotic in human MCF7 cells assessed as increase in Bim protein expression at 2.5 uM after 24 hrs by Western blot analysis; type: functional, cell-based; summary of the method: as §2
MCF7 [8] = experiment: Induction of apoptosis in human MCF7 cells assessed as early apoptotic cells at 2.5 uM after 24 hrs by annexin V-FITC/Propidium iodide staining based flow cytometric analysis (reference value: 3.94%); type: functional
MCF7 [9] = experiment: Induction of autophagy in human MCF7 cells assessed as LC3-2 to LC3-1 protein ratio at 2.5 uM after 24 hrs by Western blot analysis (reference value: 0.22 to 0.8); type: functional
MDA-MB-231 [10] = experiment: Induction of apoptosis in human MDA-MB-231 cells at 2.5 uM after 24 hrs by annexin V-FITC/Propidium iodide staining based flow cytometric analysis relative to tanshinone-2A; type: functional
MCF7 [11] = experiment: Induction of apoptosis in human MCF7 cells assessed as change in Bcl-2 protein expression at 2.5 uM after 24 hrs by Western blot analysis; type: functional, cell-based; summary of the method: as §2
MCF7 [12] = experiment: Induction of autophagy in human MCF7 cells expressing GFP-LC3 assessed as distinct puncta pattern at 2.5 uM after 24 hrs by live-cell confocal microscopic analysis; type: functional, cell-based
Summary of the method: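 MCF7 cells (~1 × 10^6) at 70% confluency on glass-bottom dishes were transiently transfected with GFP-LC3 (Lipofectamine 3000). 24 h later they received 2.5 µM compound or DMSO for another 24 h. Nuclei were stained with Hoechst 33342 and lysosomes with LysoTracker Red DND-99, then imaged by live-cell confocal microscopy. LC3 puncta were counted in at least 10 cells from 3 fields. Two independent experiments.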

MCF7 [13] = experiment: Induction of autophagy in human MCF7 cells assessed as increase in CHOP protein expression at 2.5 uM after 24 hrs by Western blot analysis; type: functional, cell-based; summary of the method: as §2
MCF7 [14] = experiment: Induction of autophagy in human MCF7 cells assessed as increase in GABARAP mRNA expression at 2.5 uM after 24 hrs by RT-PCR analysis; type: functional, cell-based; summary of the method: as §3
MCF7 [15] = experiment: Induction of autophagy in human MCF7 cells assessed as increase in ATF4 protein expression at 2.5 uM after 24 hrs by Western blot analysis; type: functional, cell-based; summary of the method: as §2
MCF7 [16] = experiment: Induction of autophagy in human MCF7 cells assessed as increase in IRE1 mRNA expression at 2.5 uM after 24 hrs by PCR microarray analysis; type: functional, cell-based
Summary of the method: (§4)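 MCF7 cells given 2.5 µM or DMSO for 24 h. cDNA run on an Unfolded Protein Response RT2 Profiler PCR array. Changes computed by 2^-ΔΔCt (log2) against control, normalised to the mean of ACTB, B2M, GAPDH, HPRT1 and RPLPO.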

MCF7 [17] = experiment: Induction of apoptosis in human MCF7 cells assessed as increase in cleaved-PARP protein expression at 2.5 uM after 24 hrs in presence of chloroquine by Western blot analysis; type: functional, cell-based
Summary of the method: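 MCF7 cells given 2.5 µM alone or combined with 50 µM chloroquine for 24 h. Western blot for cleaved PARP, p62 and LC3, with GAPDH as loading control. LC3-II/I ratio by densitometry. At least two independent experiments.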

MCF7 [18] = experiment: Induction of autophagy in human MCF7 cells assessed as increase in DDIT3 mRNA expression at 2.5 uM after 24 hrs by PCR microarray analysis; type: functional, cell-based; summary of the method: as §4
MCF7 [19] = experiment: Induction of apoptosis in human MCF7cells assessed as reduction in number of cells at 2.5 uM by phase contrast microscopic method; type: functional, cell-based; settings: time 6-24 hrs, TDE = time-dependent effect; summary of the method: as §1
MCF7 [20] = experiment: Induction of autophagy in human MCF7 cells assessed as increase in GADD34 protein expression at 2.5 uM after 24 hrs by Western blot analysis; type: functional, cell-based; summary of the method: as §2
MCF7 [21] = experiment: Induction of apoptosis in human MCF7 cells at 2.5 uM after 24 hrs by annexin V-FITC/Propidium iodide staining based flow cytometric analysis relative to tanshinone-2A; type: functional
MCF7 [22] = experiment: Induction of apoptosis in human MCF7 cells assessed as late apoptotic cells at 2.5 uM after 24 hrs by annexin V-FITC/Propidium iodide staining based flow cytometric analysis (reference value: 0.2%); type: functional
MCF7 [23] = experiment: Cytotoxicity against human MCF7 cells assessed as reduction in cell viability at 25 to 100 uM after 24 hrs in presence of chloroquine by MTT assay; type: functional, cell-based; settings: dose 25-100 µM
Summary of the method: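 ~0.5 × 10^5 cells per well in six-well plates given 2.5 µM test agent together with chloroquine at 25, 50 or 100 µM, 24 h at 37 °C in humidified CO2. Viability read by MTT. Duplicate assays from two independent experiments, shown with SD.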

MCF7 [24] = experiment: Induction of apoptosis in human MCF7 cells assessed as change in Bcl-xL protein expression at 2.5 uM after 24 hrs by Western blot analysis; type: functional, cell-based; summary of the method: as §2
MCF7 [25] = experiment: Induction of autophagy in human MCF7 cells assessed as LC3-2 to LC3-1 protein ratio at 2.5 uM after 24 hrs in presence of chloroquine by Western blot analysis (reference value: 0.52 to 0.65)

Row | Structure (SMILES) | Activity (MCF7 [1]) | Activity (MCF7 [2]) | Activity (MDA-MB-231 [3]) | Activity (MDA-MB-231 [4]) | Activity (MDA-MB-231 [5]) | Activity (MCF7 [6]) | Activity (MCF7 [7]) | Activity (MCF7 [8]) | Ratio (MCF7 [9]) | fold change (FC) (MDA-MB-231 [10]) | Activity (MCF7 [11]) | Activity (MCF7 [12]) | Activity (MCF7 [13]) | Activity (MCF7 [14]) | Activity (MCF7 [15]) | Activity (MCF7 [16]) | Activity (MCF7 [17]) | Activity (MCF7 [18]) | Activity (MCF7 [19]) | Activity (MCF7 [20]) | also measured
1 | O=C1C(=O)c2ccsc2-c2ccccc21 | Dose-dependent effect | Dose-dependent effect | Tde | Active | Active | Active | Active | 17.9% | 16.3 | >=2 | inactive | Active | Active | Active | Active | Active | inactive | Active | Tde | Active | fold change (FC) (MCF7 [21]): >=2; Activity (MCF7 [22]): 19.1%; Activity (MCF7 [23]): inactive; Activity (MCF7 [24]): inactive; Ratio (MCF7 [25]): 0.92
2 | O=C1C(=O)c2sccc2-c2ccccc21 | Dose-dependent effect | Dose-dependent effect | Tde | Active | Active | Active | Active | 31.4% | 7.14 | >=2 | inactive | Active | Active | Active | Active | Active | inactive | Active | Tde | Active | fold change (FC) (MCF7 [21]): >=2; Activity (MCF7 [22]): 23.5%; Activity (MCF7 [23]): inactive; Activity (MCF7 [24]): inactive; Ratio (MCF7 [25]): 1.1
